The list is not random: actives were taken first. Their share in the collection is about 3%.
Cl transport mod – KCC2 (human) Cl- transport modulation. AID 1456. KCC2 cells, thallium flux FluoZin-2 fluorescence. actives 2.2% (n = 190,000). Q9H2X9. B-score of Tl+ flux slope (higher = more flux/activation; lower = inhibition) at 10 µM;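 active means thallium flux slope and its plate-corrected score both differing from the plate sample mean at a set confidence after two filtering rounds, in either direction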;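 further: slope of fluorescence scaled to starting intensity during 10 to 20 s after thallium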
ROMK primary – modulates human ROMK potassium channel activity; P48048; Tet-inducible ROMK, thallium flux fluorescence; actives lie on both sides; B-score at 10 µM; actives 2% (n = 130,000); AID 1918;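 active means signal ratio slope over the read window, or its plate-corrected B-score, at least 3 SD from the plate mean, either direction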;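 further: B-score of the F/F0 ratio slope over 7 to 12 s after thallium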
Target sequence (P48048 whole entry, looked up): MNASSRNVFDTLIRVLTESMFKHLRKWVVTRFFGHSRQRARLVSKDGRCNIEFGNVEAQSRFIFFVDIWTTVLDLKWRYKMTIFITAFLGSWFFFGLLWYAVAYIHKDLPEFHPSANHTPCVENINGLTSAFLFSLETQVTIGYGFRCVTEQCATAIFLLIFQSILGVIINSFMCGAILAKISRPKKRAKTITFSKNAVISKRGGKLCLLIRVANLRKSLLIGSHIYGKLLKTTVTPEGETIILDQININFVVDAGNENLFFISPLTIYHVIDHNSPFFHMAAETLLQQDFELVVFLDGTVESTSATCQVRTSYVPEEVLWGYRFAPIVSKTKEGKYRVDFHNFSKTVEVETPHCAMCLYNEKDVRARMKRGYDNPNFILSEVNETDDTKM
PKD1 kinase inh – inhibitors of human PKD1 kinase. Q15139. PKD1 kinase fluorescence polarization assay. inhibition, % (test concentration not listed). actives 0.056% (n = 200,000). AID 797; in the data active means inhibition above about 50%
Rad51 HR inh – blocks human Rad51 in homologous recombination. AID 1385. Q06609. actives 0.085% (n = 200,000). hRad51 DNA strand exchange, fluorescence dequenching. inhibition, % at 10 µM;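 active means inhibition above 40% at the single screening dose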;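 further: 0% = DMSO control wells and 100% = blanks with heterologous ssDNA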
Target sequence (Q06609 whole entry, looked up): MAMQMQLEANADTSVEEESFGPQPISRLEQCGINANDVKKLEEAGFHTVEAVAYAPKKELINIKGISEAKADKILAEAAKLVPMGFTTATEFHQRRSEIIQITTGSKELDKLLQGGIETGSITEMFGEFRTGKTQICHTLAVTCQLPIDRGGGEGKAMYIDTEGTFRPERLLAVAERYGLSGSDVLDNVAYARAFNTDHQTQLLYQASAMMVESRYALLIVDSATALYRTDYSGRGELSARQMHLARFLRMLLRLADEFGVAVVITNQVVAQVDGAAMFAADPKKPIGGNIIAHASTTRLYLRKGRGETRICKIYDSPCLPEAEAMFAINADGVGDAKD
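Material: Human Rad51 nucleoprotein filaments preassembled on unlabelled ssDNA | Also added: Labelled 47-mer dsDNA for strand exchange | Dosing: Single dose, 10 µM final compound | Schedule: 30-min compound preincubation and 15-min exchange, both room temperature | Technique: Fluorescence dequenching at 485/520 nm | Measure: Percent inhibition relative to plate controls and blanks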
KCC2 sec1 – KCC2 (human) modulation, secondary assay. shares compounds with Cl transport mod. HEK293-KCC2, thallium flux, FluoZin2 fluorescence; stronger effect = higher value. normalised thallium flux (F/F0 slope) at 10 µM. actives 15% (n = 3,700). AID 1713;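 active means thallium flux slope above the same plate's solvent-only control mean plus 3 SD; inconclusive means the two replicate wells disagree; inactive means no significant difference from solvent-only control wells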
KCC2 bumet counter – thallium flux persisting under bumetanide in KCC2 cells, counter-screen secondary assay; shares compounds with Cl transport mod; HEK293-KCC2 + bumetanide/ouabain, thallium flux FluoZin2; stronger effect = higher value; normalized thallium flux at 10 µM; actives 49% (n = 3,700);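 active means thallium entry rate above the same plate's blocked-transporter control wells by more than 3 SD; inconclusive means the two repeat wells disagree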;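 further: raw slope of fluorescence over initial fluorescence between 10 and 20 s after thallium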
KCC2 secondary2 – KCC2 (human) modulation, second secondary assay. shares compounds with Cl transport mod. HEK293-KCC2, thallium flux FluoZin2 fluorescence; actives lie on both sides; F/F0 rise rate, 10–20 s post-thallium. normalized thallium flux at 10 µM. actives 23% (n = 3,700);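 active means thallium flux slope more than 3 SD above or below the plate's solvent-only control mean, mostly below; inconclusive means the two repeat wells disagreed; inactive means no significant shift from solvent-only controls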;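 further: raw slope with 0.1% DMSO as baseline and bumetanide as block control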
HEK counter1 – acts in parental HEK cells, KCC2 counter-screen; shares compounds with Cl transport mod; HEK293 parental cells, thallium flux FluoZin2, ouabain; baseline-ratio fluorescence slope, 10–20 s after thallium; thallium flux rate (normalised fluorescence) at 10 µM; actives 46% (n = 3,700);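 active means thallium flux rate significantly above the same plate's solvent-only control wells, beyond their mean plus 3 SD; inconclusive means the two replicate wells gave conflicting results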
KCC2 retest ouab – KCC2 (human) modulation, ouabain retest; shares compounds with Cl transport mod; actives 48% (n = 3,700); HEK293-KCC2, thallium flux FluoZin2 fluorescence; bidirectional: low = inhibitor, high = activator; raw Tl+ flux slope (below DMSO = inhibition, above = activation) at 10 µM; AID 1717;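 active means thallium flux slope beyond 3 SD from same-plate DMSO control mean in most replicates, usually higher, sometimes lower; inconclusive means repeat tests gave conflicting results; inactive means no significant difference from controls in most replicates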;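 further: slope of initial-normalized fluorescence between seconds 10 and 20 after thallium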
HEK counter2 – acts in parental HEK cells, second KCC2 counter-screen; shares compounds with Cl transport mod; HEK293 parental, thallium flux FluoZin-2 fluorescence slope; thallium flux slope at 10 µM; actives 33% (n = 3,700);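 active means thallium flux slope above the same plate's solvent-control mean plus 3 SD in both duplicate wells; inconclusive means duplicate wells that disagreed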;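 further: run without ouabain in cells lacking the KCC2 cotransporter; slope of fluorescence scaled to its starting value between 10 and 20 s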
Starred values were filed as active, the others as inactive; u = inconclusive; x = no result shown.

SMILES	Cl transport mod	ROMK primary	PKD1 kinase inh	Rad51 HR inh	KCC2 sec1	KCC2 bumet counter	KCC2 secondary2	HEK counter1	KCC2 retest ouab	HEK counter2
CC(C)CNC(=O)COC(=O)CNC(=O)c1cc(Cl)cc([N+](=O)[O-])c1	0.777	0.136	-3.5	x	x	x	x	x	x	x
COc1ccc(NC(=O)CCC2CCCCC2)cc1S(=O)(=O)N1CCCCC1	-3.94*	x	3.5	-4.6	0.0074	0.00579	0.0292	0.00664	0.0194	0.00959
O=C(Nc1cccc(Cl)c1N1CCOCC1)c1ccc([N+](=O)[O-])o1	-0.557	x	x	8.2	x	x	x	x	x	x
COc1ccc(C)cc1NC(=O)C(Sc1nnnn1C)c1ccccc1 (stereo not drawn)	0.936	0.014	3.6	-11.4	x	x	x	x	x	x
Cc1occc1C(=O)NNC1=CC(=O)CC(C)(C)C1	0.0279	-0.0848	-8.1	-2.8	x	x	x	x	x	x
COCCNC(=O)C1=C(N)C(C(=O)Nc2ccc(C)c(S(=O)(=O)N3CCCCC3)c2)SC1=Nc1ccc(C)cc1C (stereo not drawn)	-0.688	x	0.3	-2.2	x	x	x	x	x	x
FC(F)(F)c1ccccc1NC(=S)N/N=C1\CC2CC=CC12 (stereo not drawn)	13.3*	-0.0139	4.4	-7.7	u	0.037*	0.0398*	0.0204*	0.0287*	0.0229*
COC(=O)c1ccc(=O)c2nc3/c(=C/O)c(O)cc(=O)c3[nH]c12	0.784	0.243	x	-0.4	x	x	x	x	x	x
Fc1ccc(NC(=S)Nc2cc(Cl)ccc2Cl)cc1	3.53*	-1.48	-2.2	-6.8	0.00799	0.0155*	u	0.0183*	0.0263*	0.0146*
COc1ccc(-c2csc(NC(=O)c3cccs3)c2C(=O)O)cc1OC	-3.66*	x	-1.4	10.6	0.00764	0.00651	0.0362	0.00361	0.0165*	0.0117
OCCC1CN(Cc2cnc(-c3cccc4ccccc34)nc2)CCN1C1CCCCC1 (stereo not drawn)	-0.924	-0.193	-2.8	5.7	x	x	x	x	x	x
O=S(=O)(Nc1c(S(=O)(=O)c2ccccc2)c2nc3ccccc3nc2n1C1CCCCC1)c1ccccc1	-4.33*	x	5.7	-4.8	0.00829	0.00604	0.0341	0.00386	u	0.0116
S=c1[nH]nc(-c2ccn[nH]2)n1-c1ccccc1Cl	-0.794	x	x	x	x	x	x	x	x	x
CC(C1CCN(Cc2cn(C)nc2-c2cccc(Cl)c2)CC1)N1CCOCC1 (stereo not drawn)	0.0365	0.00733	4.5	x	x	x	x	x	x	x
COc1ccccc1C(=O)NNC(=O)C(=O)NC(C)C	4.29*	0.0387	-0.9	2.2	0.0139*	0.0199*	0.0285	0.0113*	u	0.0108*
Cc1cc(=O)[nH]c(SCC(=O)Nc2ccc(C(=O)O)cc2)n1	-0.0994	1.46	-18.8	-11.6	x	x	x	x	x	x
O=C(NNc1nc(-c2ccc(Cl)cc2)cs1)c1ccco1	-4.57	0.994	11.3	2.1	x	x	x	x	x	x
O=C1c2ccccc2C(Nc2ccc(S(=O)(=O)N3CCCCC3)cc2)N1Cc1ccco1 (stereo not drawn)	-5.14*	x	-13.6	-6.5	0.00679	0.00428	u	0.0062*	0.0143*	0.00984
O=C(CN(C(=O)Cn1nnc(-c2cccs2)n1)c1ccc2c(c1)OCCO2)NC1CCCCC1	0.00202	x	5.5	1.1	x	x	x	x	x	x
O=C(OC(C(=O)NC1CCCC1)c1ccncc1)C1=Cc2ccccc2OC1 (stereo not drawn)	-4.33*	x	1.4	2.2	0.00783	0.00702	0.0302	0.00632	0.0161*	0.01
Cc1cnc(NC(=O)c2sc(Nc3ccccc3)nc2N)o1	-0.154	0.282	x	-0.7	x	x	x	x	x	x
C/C(=C\C(=O)c1ccncc1)Nc1ccccc1O	19.4*	x	3.1	-5.3	0.0147*	0.0243*	0.032	0.0111*	0.0288	0.0115*
O=C1CSC(c2ccccc2F)N1 (stereo not drawn)	-0.265	0.256	x	9.4	x	x	x	x	x	x
CCOC(=O)c1c(-c2cccs2)csc1NC(=O)CCCC(=O)O	x	0.00655	7.7	x	0.0156	0.00596*	0.0272	u	0.0146	0.00889
O=[N+]([O-])c1cc(/C=N/n2c(-c3cccnc3)n[nH]c2=S)ccc1Cl	8.07*	-0.561	-2.4	-35.2	0.00633	0.0766*	0.0332	u	u	u
SMILES	Cl transport mod	ROMK primary	PKD1 kinase inh	Rad51 HR inh	KCC2 sec1	KCC2 bumet counter	KCC2 secondary2	HEK counter1	KCC2 retest ouab	HEK counter2
Cn1cnnc1Sc1ccc(/C=C(\CCC(=O)O)c2nc3ccccc3s2)cc1[N+](=O)[O-]	-6.78*	-0.946	-2.7	1.6	0.00574	0.00475	0.0246*	0.00593*	0.0137*	0.00966
Cc1ccccc1-n1c(C)nnc1SCc1nc2ccccc2s1	-0.892	x	-5.5	5.4	x	x	x	x	x	x
CCC(C)(C(=O)NC1CCCC1)N(Cc1cccs1)C(=O)Cc1cccs1 (stereo not drawn)	x	1.13	-3.7	-0.1	x	x	x	x	x	x
O=C(NCCC1=CCCCC1)c1ccc(Cl)c(S(=O)(=O)N2CCOCC2)c1	-0.14	x	-10.2	3.4	x	x	x	x	x	x
Cc1ccc(NC(=O)CS(=O)(=O)c2cn(CC(=O)N3CCOCC3)c3ccccc23)cc1	-2.28	0.663	-3.7	8.8	x	x	x	x	x	x
C=CCOc1c(Br)cc(/C=N/Nc2ccc(C(=O)O)cc2)cc1OCC	-5.72*	2.39	0.1	-4.8	0.00589	0.00575*	0.0279	0.00794	0.0167	0.0103
CNc1ccc(/C=C(\CCC(=O)O)c2nc3ccccc3s2)cc1[N+](=O)[O-]	-5.47*	0.0354	8.4	x	0.00944	0.00618	0.0248*	0.00834	0.0127*	0.0115
COc1ccc(C(=O)NNC(=S)NC(=O)C(C)(C)C)cc1	24*	-0.229	-5.5	6.8	0.0235*	0.0355*	u	0.0426*	0.0418*	0.0143*
C=CCc1cccc2cc(C(=O)NNC(=O)c3ccncc3)c(=O)oc12	4.79*	-1.82	4.8	-6.7	0.00584	0.0043	0.0291	0.00758	0.0182	0.0102
CC1COC(Cn2c3ccccc3c3ccccc32)O1 (stereo not drawn)	0.799	x	x	0.9	x	x	x	x	x	x
Cc1c(O)ccc2c(CN(C)Cc3ccccc3)cc(=O)oc12	-6.62*	x	x	-3.5	0.00739	0.00572	0.0343	u	0.0153*	0.0106
COc1ccc(C(=O)NNC(=O)C2CCN(S(=O)(=O)c3ccc(C)cc3)CC2)cc1	-0.805	0.589	8.5	x	x	x	x	x	x	x
CC(=O)Nc1ccc(OC(=O)c2ccc(Br)c([N+](=O)[O-])c2)cc1	-0.465	-1.74	-1.7	-0.6	x	x	x	x	x	x
CC1=Nc2ccccc2/C1=C/c1sc(=N)n(-c2nccs2)c1O	-3.57*	x	-1.0	-98.8	0.00622	0.000516*	0.0198*	0.00489*	0.00973*	0.00711*
COc1cccc(C(=O)NC(=S)Nc2ccc(Cl)cc2C(=O)O)c1	-1.16	x	x	5.0	x	x	x	x	x	x
CCC(C)NC(=O)CN(c1ccc(Cl)c(Cl)c1)S(C)(=O)=O (stereo not drawn)	-0.457	x	-0.6	6.1	x	x	x	x	x	x

Assay outcomes (PubChem)
